“Also recorded” adds a separate entry of the source.
How the values were obtained:
5-HT1AR [1] = target: T1, 5-HT1AR (Homo sapiens, UniProt P08908); experiment: 5-HT1AR competition binding with [3H]8-OH-DPAT
T1 sequence (P08908 1-422): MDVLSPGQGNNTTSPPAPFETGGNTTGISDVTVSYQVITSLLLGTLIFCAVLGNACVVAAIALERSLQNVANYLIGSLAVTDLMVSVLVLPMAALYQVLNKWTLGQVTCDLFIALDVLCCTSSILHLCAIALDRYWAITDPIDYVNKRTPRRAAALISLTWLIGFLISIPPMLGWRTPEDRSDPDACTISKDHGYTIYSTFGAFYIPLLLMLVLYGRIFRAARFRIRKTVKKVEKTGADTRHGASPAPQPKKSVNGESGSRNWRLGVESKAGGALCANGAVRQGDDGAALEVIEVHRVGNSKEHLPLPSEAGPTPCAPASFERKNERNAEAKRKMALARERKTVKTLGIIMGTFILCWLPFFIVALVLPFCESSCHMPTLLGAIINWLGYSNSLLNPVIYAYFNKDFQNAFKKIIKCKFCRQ

α-1AR = α-1AR competition binding with [3H]-7-methoxyprazosin; conditions: for selectivity for 5-HT1AR over α-1AR: ratio of Ki values
5-HT1AR [2] = target: T1, 5-HT1AR; experiment: Agonist-stimulated [35S]GTPγS binding in CHO-h5-HT1A cell membranes; assay type: biochemical
In short: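 Membranes from CHO cells stably expressing human 5-HT1AR were used. [35S]GTPγS was added at 0.1 nM and incubation continued for 60 min at room temperature. The reaction was stopped by rapid filtration through GF/B filters, followed by three washes with ice-cold 20 mM HEPES, pH 7.4. Bound radioactivity was counted by liquid scintillation. The response was taken as binding above basal.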

Row | 5-HT1AR binding affinity (in words) (5-HT1AR [1]) | selectivity for 5-HT1AR over α-1AR (α-1AR) | selectivity for 5-HT1AR over α-1AR (in words) (α-1AR) | agonist profile as measured by GTPγS binding (in words) (5-HT1AR [2]) | Structure (SMILES)
1 | nanomolar affinity | > 10000 times |  |  | Cn1c(=O)cnn(CCCCN2CCN(c3ccccc3S)CC2)c1=O [Compound 31]
2 | nanomolar affinity |  |  |  | Cn1c(=O)cnn(CCCCN2CCN(c3ccccc3OCCCF)CC2)c1=O [Compound 14]
3 | sharp decrease in affinity |  |  |  | COc1ccc(N2CCN(CCCCn3ncc(=O)n(C)c3=O)CC2)c(OC)c1 [Compound 11]
4 | nanomolar affinity | > 10,000 times |  |  | Cn1c(=O)cnn(CCCCN2CCN(c3ccccc3O)CC2)c1=O [Compound 24]
5 | nanomolar affinity |  |  |  | Cn1c(=O)cnn(CCCCN2CCN(c3ccccc3C#N)CC2)c1=O [Compound 20]
6 | nanomolar affinity |  |  |  | COc1ccccc1N1CCN(CCCCn2ncc(=O)n(C)c2=O)CC1 [Compound 8]
7 | nanomolar affinity |  |  |  | CCOc1ccccc1N1CCN(CCCCn2ncc(=O)n(C)c2=O)CC1 [Compound 12]
8 | sharp decrease in affinity |  |  |  | COc1ccc(N2CCN(CCCCn3ncc(=O)n(C)c3=O)CC2)cc1 [Compound 10]
9 | nanomolar affinity |  |  |  | CSc1ccccc1N1CCN(CCCCn2ncc(=O)n(C)c2=O)CC1 [Compound 17]
10 | high affinity |  | excellent selectivity |  | Cn1c(=O)cnn(CCCCN2CCN(c3ncccc3F)CC2)c1=O [Compound 29]
11 | did not see considerable improvement |  |  |  | COc1ccc2cccc(N3CCN(CCCCCn4ncc(=O)n(C)c4=O)CC3)c2c1 [Compound 42]
12 | sharp decrease in affinity |  |  |  | Cn1c(=O)cnn(CCCCN2CCN(c3c(Br)cccc3C#N)CC2)c1=O [Compound 23]
13 | high affinity |  | excellent selectivity |  | Cn1c(=O)cnn(CCCCN2CCN(c3cccc(Br)n3)CC2)c1=O [Compound 33]
14 | high affinity |  | excellent selectivity |  | Cn1c(=O)cnn(CCCCN2CCN(c3ccccn3)CC2)c1=O [Compound 27, 4-Methyl-2-(4-(4-(pyridin-2-yl)piperazin-1-yl)butyl)-1,2,4-triazine-3,5(2H,4H)-dione]
15 | did not see considerable improvement |  |  |  | COc1ccccc1N1CCN(CCCCCn2ncc(=O)n(C)c2=O)CC1 [Compound 38]
16 | sharp decrease in affinity |  |  |  | Cn1c(=O)cnn(CCCCN2CCN(c3ccc(I)cc3)CC2)c1=O [Compound 19]

Row | Structure (SMILES) | 5-HT1AR binding affinity (in words) (5-HT1AR [1]) | selectivity for 5-HT1AR over α-1AR (α-1AR) | selectivity for 5-HT1AR over α-1AR (in words) (α-1AR) | agonist profile as measured by GTPγS binding (in words) (5-HT1AR [2])
17 | Cn1c(=O)cnn(CCCCN2CCN(c3cccc(O)c3)CC2)c1=O [Compound 25] | nanomolar affinity; also recorded: high affinity |  | excellent selectivity | 
18 | Cn1c(=O)cnn(CCCCN2CCN(c3cccc(F)n3)CC2)c1=O [Compound 32] | high affinity; also recorded: nanomolar affinity |  | excellent selectivity; also recorded: higher selectivity to 5-HT1AR over α-1AR in comparison to CUMI-101 | robust agonist profile
